From paper PMC6697619 (Cell chemical biology, 2019)
Several values for one entry are separate records, joined by “and”; a condition that tells them apart may be missing. Equal values may be shown once. Entries after “also recorded” stand apart in the source; their conditions may differ. Read-outs that look alike come from different tables or passages of the source.

What was measured:
pre-miR-21 [1] = assay: Fluorescence displacement assay; format: binding; conditions: data not shown
pre-miR-21 [2] = assay: Differential scanning fluorimetry; format: binding; conditions: titration up to 20-25 μM
[3] = system: HCT-116 colorectal cancer cells; assay: XTT cell viability assay, HCT-116; format: cell-based, human; conditions: for GI50: read-out: GI50 HCT-116
[4] = system: normal colon cells (CoN, ATCC CRL-1790); assay: XTT cell viability assay, normal colon cells; format: cell-based, human; conditions: read-out: GI50 normal colon
tRNA (Lys,3) = assay: DSF specificity screen, tRNA; format: binding; conditions: 5 μM compound, up to 5-fold molar excess
Summary of the method: (§1)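 Thermal melt by DSF with SYBR Green: each RNA was exposed to 5 μM test compound and its Tm was determined. Melts were run continuously up to 99°C at 0.09°C/s, with 5 acquisitions per °C and 0.75 s integration. Tm was taken as the half-denatured temperature from a 4PL sigmoidal fit of fluorescence against temperature.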

pre-miR-21 [5] = assay: RT-qPCR of pre-miR-21 expression in HCT-116 cells; format: cell-based, human; conditions: 50 nM, up to 24 hours post-treatment
pre-miR-21 [6] = assay: Differential scanning calorimetry; format: binding; conditions: 30 μM pre-miR-21, 300 μM bPGN
Summary of the method: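 Pre-miR-21 (30 μM), with or without 300 μM test compound, in 0.25 mM Tris-HCl pH 7.5, 0.25 mM NaCl and 1.5% DMSO, degassed. The cell was pressurised to 30 psi and run through 8 alternating up/down scans at 60°C/hr with a 16 s filter. The first up scan was subtracted, the baseline corrected, and the data fitted to a non-2-state unfolding model to give Tm and enthalpy for each transition.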

PDCD4 = assay: RT-qPCR of PDCD4 transcript in HCT-116 cells; format: cell-based, human
pre-miR-638 = assay: DSF specificity screen, pre-miR-638; format: binding; conditions: 5 μM compound, up to 5-fold molar excess
Summary of the method: as §1

[7] = target: Dicer-mediated processing of pre-miR-21 (Homo sapiens, UniProt Q9UPY3); assay: Dicer processing assay; format: biochemical; conditions: for shift in Tm in the presence of Dicer: vs DMSO only control
miR-21 = assay: RT-qPCR of miR-21 expression in HCT-116 cells; format: cell-based, human; conditions: 50 nM, within 2 hours post-treatment
Summary of the method: (§2)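 HCT-116 cells at 50–60% confluence were given 50 nM test compound, and RNA was extracted at time points from 0 to 24 h. miRNAs were quantified by RT-qPCR with LNA primers: 95°C 10 min, then 45 cycles of 95°C 10 s, 60°C 1 min and 95°C 10 s. U6 snRNA served as reference and UniSp6 as spike-in control; run in triplicate.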

[8] = system: miRs -1246, -203a-3p, -200b-3p, -361; assay: RT-qPCR of other miRs in HCT-116 cells; format: cell-based, human; conditions: 50 nM, 0-24 h
Summary of the method: as §2

PTEN = assay: RT-qPCR of PTEN transcript in HCT-116 cells; format: cell-based, human
HIV TAR = assay: DSF specificity screen, HIV TAR; format: binding; conditions: 5 μM compound, up to 5-fold molar excess
Summary of the method: as §1

Pdcd4 and PTEN = assay: Western blot of Pdcd4 and PTEN protein in HCT-116 cells; format: cell-based, human; conditions: 50 nM, within 24 hours post-treatment
Summary of the method: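 HCT-116 cells treated with 50 nM test compound were harvested at 0–36 h. Lysates were TCA/acetone precipitated, redissolved in 8 M urea, and 20 μg protein per lane was separated on 4–12% Bis-Tris gels, then dry-transferred to PVDF. Blots were probed with mouse anti-PDCD4 or anti-PTEN plus rabbit anti-GAPDH (internal control) and detected with IR-dye secondaries.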

[9] = XTT, ATCC CRL-1790, 24 hours post-treatment

Chain of Dicer-mediated processing of pre-miR-21 (Q9UPY3 whole entry): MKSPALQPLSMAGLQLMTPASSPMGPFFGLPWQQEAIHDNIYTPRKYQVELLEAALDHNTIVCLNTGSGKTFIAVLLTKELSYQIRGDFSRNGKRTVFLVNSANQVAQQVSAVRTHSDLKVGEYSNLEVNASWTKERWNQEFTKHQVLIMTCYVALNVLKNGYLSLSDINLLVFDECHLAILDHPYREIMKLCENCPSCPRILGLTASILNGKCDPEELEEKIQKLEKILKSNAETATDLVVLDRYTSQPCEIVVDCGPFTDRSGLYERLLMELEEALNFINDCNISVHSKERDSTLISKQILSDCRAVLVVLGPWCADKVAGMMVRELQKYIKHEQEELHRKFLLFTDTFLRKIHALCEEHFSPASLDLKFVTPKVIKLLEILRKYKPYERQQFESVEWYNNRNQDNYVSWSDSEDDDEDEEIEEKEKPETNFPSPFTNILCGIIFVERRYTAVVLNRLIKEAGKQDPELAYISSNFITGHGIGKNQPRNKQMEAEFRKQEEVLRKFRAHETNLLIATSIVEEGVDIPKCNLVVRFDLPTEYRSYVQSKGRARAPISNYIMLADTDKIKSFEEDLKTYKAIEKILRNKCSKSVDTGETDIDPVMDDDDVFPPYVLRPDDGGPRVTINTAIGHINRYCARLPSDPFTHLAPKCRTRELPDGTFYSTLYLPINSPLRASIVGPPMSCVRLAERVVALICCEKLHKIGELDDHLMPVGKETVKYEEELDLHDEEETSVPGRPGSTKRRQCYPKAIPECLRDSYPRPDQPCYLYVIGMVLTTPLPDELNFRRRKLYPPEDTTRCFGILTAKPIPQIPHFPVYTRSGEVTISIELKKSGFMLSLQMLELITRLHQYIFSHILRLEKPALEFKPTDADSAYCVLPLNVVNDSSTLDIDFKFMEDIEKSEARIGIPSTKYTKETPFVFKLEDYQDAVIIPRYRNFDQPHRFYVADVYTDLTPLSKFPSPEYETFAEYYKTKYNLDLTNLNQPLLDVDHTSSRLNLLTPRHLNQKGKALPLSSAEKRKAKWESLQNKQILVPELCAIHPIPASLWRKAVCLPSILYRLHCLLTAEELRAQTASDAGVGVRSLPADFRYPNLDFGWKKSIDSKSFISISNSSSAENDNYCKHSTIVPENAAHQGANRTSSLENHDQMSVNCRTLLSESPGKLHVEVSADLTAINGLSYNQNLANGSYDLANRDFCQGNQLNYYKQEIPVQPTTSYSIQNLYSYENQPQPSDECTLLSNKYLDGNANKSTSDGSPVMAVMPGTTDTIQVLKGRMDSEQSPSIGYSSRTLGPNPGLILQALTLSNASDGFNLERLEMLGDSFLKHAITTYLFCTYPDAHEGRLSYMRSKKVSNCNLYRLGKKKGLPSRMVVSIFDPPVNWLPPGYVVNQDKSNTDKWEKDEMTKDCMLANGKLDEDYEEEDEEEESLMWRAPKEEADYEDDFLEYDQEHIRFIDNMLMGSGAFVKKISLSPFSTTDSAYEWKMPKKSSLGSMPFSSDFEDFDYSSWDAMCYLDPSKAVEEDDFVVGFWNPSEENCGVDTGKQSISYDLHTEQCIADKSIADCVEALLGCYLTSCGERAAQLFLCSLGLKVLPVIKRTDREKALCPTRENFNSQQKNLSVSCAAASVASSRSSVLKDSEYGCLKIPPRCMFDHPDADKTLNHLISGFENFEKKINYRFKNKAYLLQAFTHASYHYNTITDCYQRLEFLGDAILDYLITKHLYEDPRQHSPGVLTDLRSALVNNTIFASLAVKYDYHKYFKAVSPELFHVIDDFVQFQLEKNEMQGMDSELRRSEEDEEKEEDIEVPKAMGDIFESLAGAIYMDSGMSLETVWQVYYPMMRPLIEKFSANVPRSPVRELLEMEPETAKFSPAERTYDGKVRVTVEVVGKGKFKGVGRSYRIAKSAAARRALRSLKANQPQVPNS

`CC1(C)CCC(c2ccc(Cl)cc2)=C(CN2CCN(c3ccc(C(=O)NS(=O)(=O)c4ccc(N[C@H](CCN5CCOCC5)CSc5ccccc5)c(S(=O)(=O)C(F)(F)F)c4)cc3)CC2)C1` [Navitoclax] was tested, and the “apparent binding affinity (Kd app)” value (pre-miR-21 [1]) was “did not show apparent binding affinity” and the “interaction with pre-miR-21 in DSF” value (pre-miR-21 [2]) was “no significant interaction”.
`CC[C@@]1(O)C[C@H](O[C@H]2C[C@H](N(C)C)[C@H](O)[C@H](C)O2)c2c(cc3c(c2O)C(=O)c2c(O)cccc2C3=O)[C@H]1C(=O)OC` [Compound 4, aklavin] was tested, and the “GI50 HCT-116 in words” value ([3]; XTT, 24 hours post-treatment) was “high nanomolar”, the GI50 ([3]; XTT, 24 hours post-treatment) was 0.57 ± 0.06 µM and the GI50 [4, 9] was 1.7 ± 0.4 µM.
For “1,5-bis[3-(2-hydroxyethylamino)propylamino]anthracene-9,10-dione hydrochloride [Compound 6]”, the “GI50 HCT-116 in words” value ([3]; XTT, 24 hours post-treatment) was “high nanomolar”, the GI50 ([3]; XTT, 24 hours post-treatment) was 3.2 ± 0.6 µM and the GI50 [4, 9] was 1.1 ± 0.8 µM.
For `CN1CCCC2C(c3ccccc3)C(C3=NCCCC3)C(c3ccccc3)CC21` (stereo not drawn) [Compound 7, Lobinaline], the GI50 ([3]; XTT, 24 hours post-treatment) was ≥ 10 µM and the GI50 [4, 9] was > 10 µM.
`C[C@@H](N)C(=O)N[C@H]1CO[C@H](O)[C@H](N)[C@H]1O` [Compound 8, prumycin] was tested, and the GI50 ([3]; XTT, 24 hours post-treatment) was ≥ 10 µM and the GI50 [4, 9] was 5.1 ± 0.1 µM.
With `CCCCCC1=C/C(=C/c2[nH]c(-c3ccc[nH]3)cc2OC)N=C1C` [Compound 3, prodigiosin, reference compound] the GI50 ([3]; Homo sapiens, HCT-116, 24 h) was 0.24 ± 0.04 µM and the GI50 ([4]; Homo sapiens, 24 h) was ≥ 10 µM.
In the case of `COc1cc2c3c(cc4ccccc4c3c1OC)N(C)CC2` [Compound 9, dehydronuciferin], the GI50 ([3]; XTT, 24 hours post-treatment) is reported as ≥ 10 µM and the GI50 [4, 9] is reported as > 10 µM.
`O=c1[nH]cc(F)c(=O)[nH]1` [Compound 10, 5-fluorouracil, reference compound] was tested, and the GI50 ([3]; Homo sapiens, HCT-116, 24 h) was 0.72 ± 0.02 µM and the GI50 ([4]; Homo sapiens, 24 h) was 2 ± 0.2 µM.
For `CCCC[C@H]1CCCCCCc2[nH]c(/C=C3\N=CC(c4ccc[nH]4)=C3OC)cc21` [Compound 1, butylcycloheptyl prodiginine], the “reduction of cell number” value ([3]; 0.05 μM, 24-hours post-treatment) was 55%, the cell death ([3]; concentration > 0.5 μM, 24 h) was “complete cell death” and the GI50 ([3]; XTT, 24 hours post-treatment) was 0.035 ± 0.003 µM. The IC50 ([3]; read-out: cellular growth inhibitory activity, HCT-116, as restated in text) was 0.035 µM and ~0.035 µM, the “Tm change of tRNA (Lys,3)” value (tRNA (Lys,3)) was “did not significantly change the Tm” and the pre-miR-21 expression level (pre-miR-21 [5]) was “did not significantly change”. The “DSC thermal transition Tm1 of pre-miR-21 in the presence of compound” value (pre-miR-21 [6]) was 42.3 °C, the “DSC thermal transition Tm2 of pre-miR-21 in the presence of compound” value (pre-miR-21 [6]) was 68.0 °C and the PDCD4 transcript upregulation (PDCD4; by 8 hours post-treatment) was 2 fold. For the same molecule, the PDCD4 transcript upregulation (PDCD4; by 36 hours post-treatment) was 2 – 4 fold, the “Tm change of pre-miR-638” value (pre-miR-638) was “did not significantly change the Tm; also recorded: no Tm shift was observed” and the “shift in Tm in the presence of Dicer” value ([7]; 50 μM compound, DSF) was −2.8 °C. For the same molecule, the “shift in Tm in the presence of Dicer” value ([7]; 100 μM compound, DSF) was −0.6 °C, the “inhibition of Dicer processing of pre-miR-21, gel shift” value ([7]; 50 and 100 μM, 10U Dicer per 10 μM pre-miR-21) was “dose dependent inhibition of Dicer processing” and the “Tm of pre-miR-21 under Dicer reaction conditions” value ([7]; in the presence of 10 μM compound, DSF) was 62.2 °C. The “reduction of miR-21 levels” value (miR-21) was ~ 80%, the “reduction of expression level of the other tested miRs” value [8] was ≤ 30% and the PTEN transcript upregulation (PTEN; by 8 hours post-treatment) was 2 fold. For the same molecule, the PTEN transcript upregulation (PTEN; by 36 hours post-treatment) was 2 – 4 fold, the “Tm change of HIV TAR” value (HIV TAR) was “did not significantly change the Tm” and the “Pdcd4 and PTEN protein levels” value (Pdcd4 and PTEN) was “time dependent increase”. The GI50 [4, 9] was ≥ 10 µM.
For `COC1=CC(c2cc3ccccc3[nH]2)=N/C1=C\c1[nH]c(C)cc1C` [Compound 2, obatoclax, reference compound], the GI50 ([3]; Homo sapiens, HCT-116, 24 h) was 0.1 ± 0.01 µM and the GI50 ([4]; Homo sapiens, 24 h) was ≥ 10 µM.
`COc1cc2c3c4c1Oc1cc5c(cc1O4)[C@@H](Cc1ccc(O)c(c1)Oc1ccc(cc1)C[C@@H]3N(C)CC2)N(C)CC5` [Compound 5, trigilletine] was tested, and the GI50 ([3]; Homo sapiens, HCT-116, 24 h) was 3.5 ± 0.5 µM, the “GI50 HCT-116 in words” value ([3]; XTT, 24 hours post-treatment) was “high nanomolar” and the GI50 ([4]; Homo sapiens, 24 h) was 1 ± 0.2 µM.
